Here are results for 1 compound from publication PMC11319934 (PNAS Nexus, 2024).

As a reminder, the pKi is −log10 of the Ki, conventionally taken in molar units. The low end stands for a high Ki, the high end for a low Ki. Broadly, the pKd is the negative decadic logarithm of the Kd, by convention in mol/L. Low readings indicate a high Kd, high ones a low Kd.

The target in test [1] is T1, biotin-MED25^CMIDM/His-MYC3-FLAG complex (Arabidopsis thaliana, UniProt Q9FIP9).
T1 sequence (Q9FIP9 44-238): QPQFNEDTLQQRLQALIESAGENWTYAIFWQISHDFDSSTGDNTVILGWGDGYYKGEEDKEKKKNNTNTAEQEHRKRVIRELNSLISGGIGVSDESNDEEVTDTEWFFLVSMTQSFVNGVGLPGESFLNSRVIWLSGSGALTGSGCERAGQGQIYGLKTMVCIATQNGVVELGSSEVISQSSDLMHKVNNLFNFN
Description: AlphaLISA inhibitory assay MED25CMIDM/MYC3. The class given is biochemical. Put shortly: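 Competition AlphaLISA: biotin-MED25CMIDM (150 nM) with His-MYC3-FLAG (50 nM). TMR-conjugated test peptides titrated 0–3 µM to generate inhibition curves. Run in triplicate; mean and SD reported.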
Background: Alpha assays give light when donor and acceptor beads are brought close together.

Test [2] addresses T2, His-EIL1-FLAG (Arabidopsis thaliana, UniProt Q9SLH0).
T2 sequence (Q9SLH0 201-501): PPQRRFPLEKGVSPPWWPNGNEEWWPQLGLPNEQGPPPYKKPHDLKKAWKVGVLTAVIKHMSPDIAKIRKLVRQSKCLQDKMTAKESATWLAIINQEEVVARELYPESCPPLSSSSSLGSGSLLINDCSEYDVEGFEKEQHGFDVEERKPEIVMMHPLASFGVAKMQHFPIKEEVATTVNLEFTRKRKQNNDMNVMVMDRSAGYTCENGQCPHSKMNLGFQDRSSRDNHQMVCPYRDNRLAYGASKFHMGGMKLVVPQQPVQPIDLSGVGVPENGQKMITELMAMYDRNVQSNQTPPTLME
Briefly: Fluorescence anisotropy. Type of test: binding. Put shortly:
(§1)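 FA titration at 25°C in 20 mM Tris-HCl pH 8.0, 200 mM NaCl, 10% glycerol, 10% cOmplete EDTA-free, with 2-mercaptoethanol (EIN3/EIL1 family). Protein added dropwise to 100 nM TMR-labelled peptide; His-EIN3-FLAG titrated 0–2 µM. Anisotropy read at ex/em 543/573.5 nm. Each point is the average of three independent measurements. Apparent Kd obtained by nonlinear curve fitting.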
On the technique in general: In fluorescence polarisation assays a small probe gives low polarisation when free and higher when bound to something large.

Test [3] concerns His-MpMYC-Y-FLAG (MpMYC-Y(102-299)). Briefly: Fluorescence anisotropy. Particulars: ratio of Kd of 1 to Kd of the peptide. The class given is binding, Marchantia polymorpha. In outline:
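FA titration of 100 nM TMR-labelled peptide with His-MpMYC-Y-FLAG (0–2 µM), added dropwise. Conditions: 25°C, 20 mM Tris-HCl pH 8.0, 200 mM NaCl, 10% glycerol, 10% cOmplete EDTA-free, no 2-mercaptoethanol (MYC family). Read at ex/em 543/573.5 nm, triplicate points. Apparent Kd from nonlinear fitting; values compared as Kd ratios.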

The test system of test [4] is OPDA-responsive marker genes in Marchantia gemmalings. Briefly: RT-qPCR of OPDA-responsive marker genes in M. polymorpha. Type of test: in vivo, Marchantia polymorpha. Particulars: 4 (10 µM) with OPDA (50 µM), 6 h.
Test [5] deals with A. thaliana seedlings (Col-0). Briefly: Root growth of A. thaliana seedlings with MeJA. The class given is in vivo, Arabidopsis thaliana. The note with it: Col-0 seedlings, co-treatment 4 (10 µM) with MeJA (50 µM), n = 15. Put shortly: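 Surface-sterilized Col-0 seeds stratified 2–3 days at 4°C. Grown on half-strength MS plates (2% sucrose, 0.4% gellan gum) with MeJA (50 µM) ± test compound (10 µM), under 16 h light (75 µmol m-2 s-1)/8 h dark at 22°C. Whole-seedling root length measured (n = 15). Repeated three times; one-way ANOVA/Tukey's HSD, P < 0.01.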

The target of test [6] is T3, His-EIN3-FLAG (His6-SUMO-EIN3(200–500)-FLAG) (Arabidopsis thaliana, UniProt O24606).
T3 sequence (O24606 200-500): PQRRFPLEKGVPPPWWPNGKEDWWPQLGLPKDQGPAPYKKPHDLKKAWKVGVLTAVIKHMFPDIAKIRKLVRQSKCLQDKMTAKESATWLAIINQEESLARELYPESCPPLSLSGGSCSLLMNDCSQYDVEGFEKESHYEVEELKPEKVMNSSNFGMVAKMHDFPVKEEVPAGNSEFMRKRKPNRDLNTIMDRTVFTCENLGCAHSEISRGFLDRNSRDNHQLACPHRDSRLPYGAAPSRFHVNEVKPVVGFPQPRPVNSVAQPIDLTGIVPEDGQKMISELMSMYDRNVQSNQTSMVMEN
Description: Fluorescence anisotropy. The class given is binding. In outline: as §1

Test [7] has as its system A. thaliana seedlings (Col-0). Briefly: Secondary metabolite quantification in A. thaliana. The class given is in vivo, Arabidopsis thaliana. The note with it: Col-0 seedlings, 4 (10 µM) with MeJA (50 µM), 4 days, n = 4, LC/MS. Put shortly: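 7-day-old Col-0 seedlings treated 4 days with MeJA (50 µM) ± test compound (10 µM). Glucobrassicin (i-3ym) and p-coumaroyl agmatine accumulation quantified (n = 4). Experiment repeated three times; one-way ANOVA/Tukey's HSD, P < 0.01.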

Test [8] concerns M. polymorpha gemmalings (Tak-1). Description: Growth. The class given is in vivo, Marchantia polymorpha. The note with it: Tak-1 gemmalings, 4 (10 µM) with OPDA (50 µM), n = 24. Put shortly: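 Tak-1 gemmalings grown 2 weeks on half-strength Gamborg's B5 with 1% agar, containing OPDA (50 µM) ± test compound (10 µM). Continuous light 50–60 µmol m-2 s-1, 22°C. Plant area measured in mm2 (n = 24). Experiment repeated three times; one-way ANOVA/Tukey's HSD, P < 0.01.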

The target of test [9] is T4, His-MYC3-FLAG (His6-SUMO-MYC3(44–238)-FLAG) (Arabidopsis thaliana, UniProt Q9FIP9).
T4 sequence (Q9FIP9 44-238): T1 sequence (Q9FIP9 44-238)
Description: Fluorescence anisotropy. Type of test: binding.

Test [10] concerns JA-responsive marker genes in Arabidopsis seedlings. Briefly: RT-qPCR of JA-responsive marker genes in A. thaliana. Type of test: in vivo, Arabidopsis thaliana. In outline:
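Col-0 or mutant (e.g. myc234) seedlings grown at 22°C, 16 h light/8 h dark. At 7 days, treated in half-strength MS liquid medium with MeJA (50 µM) and/or test compound (10 µM). Exposure 2 h for AOS, OPR3, MYC2, ORA59 and 8 h for VSP2, PDF1.2, ACT. Total RNA extracted; oligo-dT-primed cDNA; RT-qPCR (n = 4). One-way ANOVA/Tukey's HSD.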

pKd, pKi: −log10 of the molar value. Bridge positions count the residues as written; N and C are the ends. Square brackets hold non-standard residues; d marks the D form. Peptide text beside a SMILES is read from it. * marks the point of attachment. X1 = CN(C)c1ccc2c(-c3ccc(C(=O)*)cc3C(=O)[O-])c3ccc(=[N+](C)C)cc-3oc2c1; R5 = C=CCCC[C@@](C)(N)C(=O)O; S5 = C=CCCC[C@](C)(N)C(=O)O

`CC[C@H](C)[C@H](NC(=O)[C@H](CCCCN)NC(=O)[C@H](CO)NC(=O)[C@@H](NC(=O)[C@]1(C)CCCC=CCCC[C@](C)(NC(=O)[C@H](CCCNC(=N)N)NC(=O)[C@H](Cc2ccccc2)NC(=O)[C@H](CO)NC(=O)[C@H](CCCNC(=N)N)NC(=O)[C@H](CCCNC(=N)N)NC(=O)[C@H](CCCNC(=N)N)NC(=O)[C@H](CC(=O)O)NC(=O)[C@H](CC(C)C)NC(=O)[C@H](Cc2ccccc2)NC(=O)[C@H](CCCCN)NC(=O)[C@H](CCC(N)=O)NC(=O)[C@H](Cc2ccccc2)NC(=O)c2ccc(-c3c4ccc(=[N+](C)C)cc-4oc4cc(N(C)C)ccc34)c(C(=O)[O-])c2)C(=O)N[C@@H]([C@@H](C)CC)C(=O)N[C@@H](CCC(N)=O)C(=O)NCC(=O)N1)[C@@H](C)CC)C(=O)N[C@@H](CC(=O)O)C(=O)N1CCC[C@H]1C(=O)N[C@@H](CCC(=O)O)C(=O)N[C@]1(C)CCCC=CCCC[C@@](C)(C(=O)N[C@@H](CC(C)C)C(=O)N[C@@H](CC(C)C)C(=O)N[C@@H](C)C(=O)N[C@@H](CO)C(=O)N[C@H](C(=O)O)[C@@H](C)O)NC(=O)[C@H](CCCCN)NC(=O)[C@H]([C@@H](C)CC)NC1=O` [compound 4] (X1-FQKFLDRRRSFR[S5]IQG[S5]ISKIDPE[R5]IK[S5]LLAST-OH; staple 13-17, 25-28) gave a negative-log Ki (pKi) in test [1] of 7.15. Also, the results for the negative logarithm of the Kd (pKd) in test [2], in test [6] and in test [9] were 6.94, 6.98 and 8.30, respectively. In [3], the “fold lower Kd with MpMYC-Y than 1” value is 46 fold. In addition, the “bioactivity on marker gene expression in MpMYC-Y knockout mutant mpmycy” value in test [4] was “completely abolished”. Further, the “effect on MeJA growth inhibitory effects (root length)” value in test [5] is listed as “partially suppressed”. Besides, in [7], the “MeJA-triggered accumulation of p-coumaroyl agmatine (CouAgm) compared to MeJA alone” value is “significantly enhanced”. In [7], the “MeJA-triggered glucosinolate (glucobrassicin, i-3ym) accumulation” value is recorded as “significantly suppressed”. In addition, the “effect on OPDA growth inhibitory effects (plant area)” value in test [8] was “partially suppressed”. For the same compound, the “fold lower Kd with His-MYC3-FLAG than that of 1” value in test [9] (ratio of Kd of 1 to Kd of the peptide) came out at 42 fold. In addition, the “marker gene expression, peptide alone” value in test [10] (7-day-old Col-0, 4 (10 µM) alone without MeJA, 2 or 8 h) is “almost no effects”. Moreover, the “expression of ORA59 and ACT (EIN3/EIL1-marker genes)” value in test [10] (7-day-old Col-0, 4 (10 µM) with MeJA (50 µM), 2 or 8 h) is “activated”. Moreover, the “MeJA-induced expression of MYC-mediated marker genes (VSP2, AOS, OPR3, MYC2)” value in test [10] (7-day-old Col-0, 4 (10 µM) with MeJA (50 µM), 2 or 8 h, n = 3 or 4) is “significantly suppressed”. The “expression of PDF1.2 (EIN3/EIL1-mediated marker gene) compared with MeJA alone” value in test [10] (7-day-old Col-0, 4 (10 µM) with MeJA (50 µM), 8 h) is “strongly activated”. In test [10] (MYC triple mutant myc234, 4 (10 µM) with MeJA (50 µM), 8 h, n = 4), the “expression pattern of VSP2 and PDF1.2 on myc234 compared to MeJA alone” value was “did not significantly change”. In addition, in test [10] (ein2-1 mutant, 4 (10 µM) with MeJA (50 µM), 8 h, n = 3 or 4), the “expression pattern of VSP2 and PDF1.2 on ein2-1 compared to MeJA alone” value is reported as “did not significantly change”.
